Results taken from ChEMBL document CHEMBL4311947, “Discovery of Novel Naphthylphenylketone and Naphthylphenylamine Derivatives as Cell Division Cycle 25B (CDC25B) Phosphatase Inhibitors: Design, Synthesis, Inhibition Mechanism, and in Vitro Efficacy against Melanoma Cell Lines” (J Med Chem, 2019).
Calls of active or inactive are those of the source. No cut-off for these calls is given here.

Columns and labels:
[1] = biological target: T1, M-phase inducer phosphatase 2 (Homo sapiens) (UniProt P30305); assay: Inhibition of N-terminal His6-tagged human CDC25B (377 to 550 residues) expressed in Escherichia coli BL21(DE3) cells assessed as reduction in Vmax using OMFP as substrate by double reciprocal Lineweaver-Burk plot analysis
T1 sequence (whole entry): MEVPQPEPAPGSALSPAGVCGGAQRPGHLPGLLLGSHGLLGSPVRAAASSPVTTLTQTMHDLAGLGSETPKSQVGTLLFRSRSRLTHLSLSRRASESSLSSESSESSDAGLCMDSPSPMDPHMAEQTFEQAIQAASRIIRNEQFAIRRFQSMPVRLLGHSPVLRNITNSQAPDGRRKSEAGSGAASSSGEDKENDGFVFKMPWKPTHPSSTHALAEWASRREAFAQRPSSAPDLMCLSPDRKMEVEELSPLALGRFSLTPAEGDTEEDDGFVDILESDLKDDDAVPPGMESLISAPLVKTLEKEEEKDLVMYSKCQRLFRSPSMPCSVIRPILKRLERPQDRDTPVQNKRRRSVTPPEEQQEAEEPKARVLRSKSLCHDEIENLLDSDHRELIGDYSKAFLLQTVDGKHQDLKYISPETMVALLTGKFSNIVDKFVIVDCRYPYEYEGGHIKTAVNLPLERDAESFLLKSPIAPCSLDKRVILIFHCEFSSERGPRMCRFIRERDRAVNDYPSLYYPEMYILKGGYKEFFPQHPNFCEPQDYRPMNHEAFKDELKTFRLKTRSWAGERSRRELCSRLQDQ
How it was run: (§1)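 Recombinant CDC25 form (15–25 nM) in 20 mM Tris-HCl pH 7.8, 0.5 mM TCEP, 1% (v/v) DMSO, with or without inhibitor. Reaction started with 0.5–25 µM OMFP; O-methylfluorescein formation followed continuously at 30°C (ex 485/em 530 nm). Initial rates (AU/min) analysed in Lineweaver-Burk plots for Vmax, KM and mechanism; Ki averaged from at least three independent experiments, only roughly estimated for mixed inhibition.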

[2] = biological target: T2, M-phase inducer phosphatase 2 (Homo sapiens, UniProt P30305); assay: Non-competitive inhibition of N-terminal His6-tagged human CDC25B (377 to 550 residues) expressed in Escherichia coli BL21(DE3) cells using OMFP as substrate by double reciprocal Lineweaver-Burk plot analysis; how it was run: as §1
T2 sequence (P30305 whole entry): T1 sequence (whole entry)

[3] = biological target: T2, M-phase inducer phosphatase 2; assay: Mixed inhibition of N-terminal His6-tagged human CDC25B (377 to 550 residues) expressed in Escherichia coli BL21(DE3) cells using OMFP as substrate by double reciprocal Lineweaver-Burk plot analysis; how it was run: as §1
[4] = biological target: T2, M-phase inducer phosphatase 2; assay: Uncompetitive inhibition of N-terminal His6-tagged human CDC25B (377 to 550 residues) expressed in Escherichia coli BL21(DE3) cells using OMFP as substrate by double reciprocal Lineweaver-Burk plot analysis; how it was run: as §1
[5] = biological target: T1, M-phase inducer phosphatase 2 (Homo sapiens); assay: Inhibition of N-terminal His6-tagged human CDC25B (377 to 550 residues) expressed in Escherichia coli BL21(DE3) cells at 4 uM by spectrofluorimetric analysis
How it was run: (§2)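 Intrinsic fluorescence of 1 µM recombinant CDC25B in 20 mM Tris·HCl pH 7.8, 0.5 mM TCEP, 0.5% (v/v) DMSO, recorded at 20°C with 280 nm excitation and 10 nm slits, without or with added NPA derivative. OMFP substrate omitted.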

[6] = biological target: T3, M-phase inducer phosphatase 3 (Homo sapiens, UniProt P30307); assay: Inhibition of N-terminal His6-tagged human CDC25C (280 to 454 residues) expressed in Escherichia coli BL21(DE3) cells using OMFP as substrate by double reciprocal Lineweaver-Burk plot analysis; how it was run: as §1
T3 sequence (P30307 whole entry): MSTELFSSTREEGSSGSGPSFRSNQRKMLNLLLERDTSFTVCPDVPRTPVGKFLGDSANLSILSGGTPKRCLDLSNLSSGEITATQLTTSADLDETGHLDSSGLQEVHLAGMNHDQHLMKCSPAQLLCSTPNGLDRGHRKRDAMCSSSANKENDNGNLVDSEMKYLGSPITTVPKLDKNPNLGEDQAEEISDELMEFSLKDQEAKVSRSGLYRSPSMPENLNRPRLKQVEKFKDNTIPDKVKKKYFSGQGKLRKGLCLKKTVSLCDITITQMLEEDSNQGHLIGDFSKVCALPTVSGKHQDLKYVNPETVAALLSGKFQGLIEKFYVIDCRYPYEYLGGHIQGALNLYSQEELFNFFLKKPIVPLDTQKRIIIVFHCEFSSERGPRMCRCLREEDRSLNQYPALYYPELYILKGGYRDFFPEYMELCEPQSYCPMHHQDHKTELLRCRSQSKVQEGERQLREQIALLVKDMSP

[7] = biological target: T4, M-phase inducer phosphatase 1 (Homo sapiens, UniProt P30304); assay: Inhibition of N-terminal His6-tagged human CDC25A (336 to 508 residues) expressed in Escherichia coli BL21(DE3) cells using OMFP as substrate by double reciprocal Lineweaver-Burk plot analysis; how it was run: as §1
T4 sequence (P30304 whole entry): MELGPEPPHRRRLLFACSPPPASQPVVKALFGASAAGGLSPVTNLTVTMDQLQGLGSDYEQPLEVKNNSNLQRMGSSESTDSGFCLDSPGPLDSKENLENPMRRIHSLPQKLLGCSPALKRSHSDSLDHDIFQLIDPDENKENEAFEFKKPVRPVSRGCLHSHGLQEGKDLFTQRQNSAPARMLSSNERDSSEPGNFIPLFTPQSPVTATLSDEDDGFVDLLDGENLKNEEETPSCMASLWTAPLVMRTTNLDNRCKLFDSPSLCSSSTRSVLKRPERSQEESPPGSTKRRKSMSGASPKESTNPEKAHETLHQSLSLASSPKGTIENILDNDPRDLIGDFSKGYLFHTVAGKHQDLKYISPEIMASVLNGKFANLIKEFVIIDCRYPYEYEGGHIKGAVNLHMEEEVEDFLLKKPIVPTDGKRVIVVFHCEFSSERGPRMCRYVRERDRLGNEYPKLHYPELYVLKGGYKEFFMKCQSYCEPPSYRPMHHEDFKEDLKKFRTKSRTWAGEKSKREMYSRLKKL

[8] = biological target: T1, M-phase inducer phosphatase 2 (Homo sapiens); assay: Inhibition of N-terminal His6-tagged human CDC25B (377 to 550 residues) expressed in Escherichia coli BL21(DE3) cells at 1.5 uM by spectrofluorimetric analysis; how it was run: as §2
[9] = biological target: T1, M-phase inducer phosphatase 2 (Homo sapiens); assay: Inhibition of N-terminal His6-tagged human CDC25B (377 to 550 residues) expressed in Escherichia coli BL21(DE3) cells at 3 uM by spectrofluorimetric analysis; how it was run: as §2
[10] = test system: A2058; assay: Cytotoxicity against human A2058 cells at 50 uM after 48 hrs by MTT assay; assay type: functional, cell-based
How it was run: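 Cells seeded at 4×10^4/well, treated 24 h after plating with inhibitor or 0.5% (v/v) DMSO vehicle for 24, 48 or 72 h. MTT added, 3 h at 37°C under 5% CO2, formazan solubilised, absorbance at 570 nm. Viability in arbitrary units, mean ± SE of at least three independent experiments versus control. Cells grown in DMEM/10% FBS at 37°C, 5% CO2; BJ-5ta cultured in 4:1 DMEM/Medium 199 with hygromycin B.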

SMILES	inhibition [1]	Ki [2]	also measured
CCOC(=O)c1cccc(Nc2ccc(OC)c3ccccc23)c1	Active	11.9 µM	–
O=C(O)c1ccccc1C(=O)c1cc(O)cc2ccccc12	Active	34 µM	–
O=C(O)c1cccc(Nc2cc(O)cc3ccccc23)c1	Active	5.8 µM	–
O=C(O)c1cccc(Nc2cccc3c(O)cccc23)c1	Active	2.9 µM	–
CCOC(=O)c1ccccc1C(=O)c1cccc2ccccc12	Active	–	Ki [3]: 54 µM
CCOC(=O)c1cccc(Nc2cccc3c(O)cccc23)c1	Active	4.9 µM	–
O=C(O)c1ccccc1Nc1cccc2ccccc12	Active	–	Ki [4]: 22 µM
CCOC(=O)c1ccccc1Nc1cccc2c(N)cccc12	Active	9.9 µM	–
O=C(O)c1ccccc1Nc1ccc(O)c2ccccc12	Active	2.7 µM	–
O=C(O)c1cccc(Nc2cccc3ccccc23)c1	Active	–	Ki [3]: 30 µM
CCOC(=O)c1ccccc1Nc1cccc2ccccc12	Active	–	Ki [4]: 2.8 µM; inhibition [5]: inactive; Ki [6]: 0.4 µM; Ki [7]: 0.6 µM
Nc1cccc2c(Nc3cccc(C(=O)O)c3)cccc12 [listing 1 of 3 here]	Active	–	inhibition [8]: Active
Nc1ccc(Nc2cccc(C(=O)O)c2)c2ccccc12	Active	1.4 µM	inhibition [9]: Active
COc1cc(Nc2cccc(C(=O)O)c2)c2ccccc2c1	Active	–	Ki [4]: 55 µM
COc1ccc(Nc2cccc(C(=O)O)c2)c2ccccc12	Active	–	Ki [4]: 45 µM
O=C(O)c1ccccc1Nc1cccc2c(O)cccc12	Active	13.4 µM	–

SMILES	inhibition [1]	Ki [2]	also measured
COc1ccc(Nc2ccccc2C(=O)O)c2ccccc12	Active	–	Ki [4]: 6.1 µM
CCOC(=O)c1ccccc1Nc1cccc2c(O)cccc12	Active	7.4 µM	–
COc1cc(C(=O)c2ccccc2C(=O)O)c2ccccc2c1	Active	–	Ki [3]: 36 µM
COc1ccc(C(=O)c2ccccc2C(=O)O)c2ccccc12	Active	7.1 µM	–
COc1cc(Nc2ccccc2C(=O)O)c2ccccc2c1	Active	16.9 µM	–
Nc1cccc2c(Nc3cccc(C(=O)O)c3)cccc12 [listing 2 of 3 here]	–	–	Ki [6]: 4 µM; Ki [7]: 0.6 µM
Nc1cccc2c(Nc3cccc(C(=O)O)c3)cccc12 [listing 3 of 3 here]	–	0.8 µM	–
Nc1cccc2c(Nc3ccccc3C(=O)O)cccc12	Active	6.5 µM	–
CCOC(=O)c1cccc(Nc2cccc3c(N)cccc23)c1	Active	36 µM	–
CCOC(=O)c1ccccc1Nc1cc(OC)cc2ccccc12	Active	–	Ki [4]: 12.5 µM
O=C(O)c1ccccc1Nc1cc(O)cc2ccccc12	Active	5.1 µM	–
CCOC(=O)c1cccc(Nc2cccc3ccccc23)c1	Active	–	Ki [4]: 7.3 µM; Activity [10]: Active
O=C(O)c1ccccc1C(=O)c1cccc2ccccc12	Active	–	Ki [3]: 69 µM
c1ccc(Nc2cccc3ccccc23)cc1	Active	–	Ki [3]: 32 µM
O=C(O)c1cccc(Nc2ccc(O)c3ccccc23)c1	Active	–	Ki [4]: 6.4 µM
CCOC(=O)c1ccccc1Nc1ccc(OC)c2ccccc12	Active	6.9 µM	–
